# Active and inactive are the calls of the source. No cut-off for these calls is given here.
# Key:
# [1] = Stability in human liver microsomes; type: ADME, Microsome; details: read-out: Stability
# [2] = target: T1, Glucose-dependent insulinotropic receptor (Homo sapiens) (UniProt Q8TDV5); assay: Intrinsic activity at human GPR119 expressed in HEK293 cells assessed as stimulation of cAMP level at 10 uM incubated for 6 hrs by luciferase activity based luminometry relative to 10 uM 2-(2-(4-bromophenyl)-6-methylpyrimidin-4-ylamino)ethanol; type: functional, cell-based
# T1 sequence (whole entry): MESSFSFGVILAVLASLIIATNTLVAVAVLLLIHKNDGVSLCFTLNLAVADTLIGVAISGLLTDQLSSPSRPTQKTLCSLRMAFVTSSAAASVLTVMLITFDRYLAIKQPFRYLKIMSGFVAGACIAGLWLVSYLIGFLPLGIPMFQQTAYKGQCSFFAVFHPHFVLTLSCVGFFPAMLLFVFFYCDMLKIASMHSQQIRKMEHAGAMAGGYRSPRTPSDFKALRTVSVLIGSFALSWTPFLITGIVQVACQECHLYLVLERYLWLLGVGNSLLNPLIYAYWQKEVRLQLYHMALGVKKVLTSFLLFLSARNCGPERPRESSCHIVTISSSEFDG
# How it was run: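 Same HEK293 hGPR119/pCRE-luciferase system with 6 h exposure, lysis in 0.2% Triton X-100/PBS and luciferase read, triplicate wells. Test compound at 10 μM; response expressed as % of the luciferase signal given by the reference agonist at 10 μM.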
# Cytochrome P450 1A2 = target: T2, Cytochrome P450 1A2 (Homo sapiens, UniProt P05177); assay: Inhibition of CYP1A2; type: ADME
# T2 sequence (P05177 whole entry): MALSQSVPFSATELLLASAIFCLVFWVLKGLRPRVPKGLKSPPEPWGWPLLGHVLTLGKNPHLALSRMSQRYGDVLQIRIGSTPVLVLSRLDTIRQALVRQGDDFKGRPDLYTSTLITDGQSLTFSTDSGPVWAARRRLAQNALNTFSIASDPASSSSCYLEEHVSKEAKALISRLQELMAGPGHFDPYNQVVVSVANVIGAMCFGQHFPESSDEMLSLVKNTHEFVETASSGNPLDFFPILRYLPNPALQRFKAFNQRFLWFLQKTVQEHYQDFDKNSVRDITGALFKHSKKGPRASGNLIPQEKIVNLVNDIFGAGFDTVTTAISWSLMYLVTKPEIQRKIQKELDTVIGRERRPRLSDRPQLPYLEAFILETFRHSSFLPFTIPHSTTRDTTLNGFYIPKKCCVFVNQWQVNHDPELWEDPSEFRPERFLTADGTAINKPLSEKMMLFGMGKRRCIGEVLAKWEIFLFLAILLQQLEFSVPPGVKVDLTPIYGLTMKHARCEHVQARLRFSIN
# [3] = target: T1, Glucose-dependent insulinotropic receptor (Homo sapiens); assay: Agonist activity at human GPR119 expressed in HEK293 cells assessed as stimulation of cAMP level incubated for 6 hrs by luciferase activity based luminometry; type: functional, cell-based
# How it was run: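 HEK293 cells stably expressing human GPR119 plus pCRE-luciferase reporter; 2.5×10^4 cells/well, overnight at 37 °C in 5% CO₂, then compound (DMSO) at 0.01–10 μM for 6 h. Lysis in 0.2% Triton X-100/PBS pH 7.4, luminometer read of luciferase. Triplicates per concentration. EC = concentration matching the response of reference agonist at 10 μM.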
# Mus musculus [4] = assay: Antihyperglycemic activity in ICR mouse assessed as reduction in glucose levels at 1 mg/kg, po dosed post overnight fasting by oral glucose tolerance test; type: functional; set-up: scale not given: the % may be the effect or the level left
# How it was run: (§1)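 Eight-week-old male ICR mice, fasted overnight, dosed orally with compound in 0.5% methylcellulose or vehicle alone. Oral glucose 2 g/kg given 10 min later. Tail-vein blood taken 30 min after glucose, and glucose measured by Glucose CII test.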
# Mus musculus [5] = assay: Antihyperglycemic activity in ICR mouse assessed as reduction in glucose levels at 3 mg/kg, po dosed post overnight fasting by oral glucose tolerance test; type: functional; set-up: scale not given: the % may be the effect or the level left; how it was run: as §1
# Mus musculus [6] = assay: Antidiabetic activity in kk/Ay mouse assessed as reduction in plasma triglyceride level at 3 mg/kg, po once daily for week by Triglyceride E-test; type: functional, organism-based; set-up: dose 3 mg/kg
# How it was run: (§2)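 Eight-week-old male kk/Ay mice, n = 8 per group, dosed orally once daily for one week at 3 mg/kg, with 0.5% methylcellulose vehicle group. Fed-state tail-vein blood for glucose (Glucose CII), insulin and triglyceride (Triglyceride E-test). Pancreas weighed, homogenized, extracted with acid-ethanol, spun 10 min at 3000 g, supernatant insulin assayed. Mean ± SE; Dunnett's test.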
# Mus musculus [7] = assay: Antidiabetic activity in kk/Ay mouse assessed as reduction in blood glucose at 3 mg/kg, po once daily for week by Glucose cII test; type: functional, organism-based; set-up: dose 3 mg/kg; how it was run: as §2
# Mus musculus [8] = assay: Antidiabetic activity in kk/Ay mouse assessed as reduction in plasma insulin at 3 mg/kg, po once daily for week; type: functional, organism-based; set-up: dose 3 mg/kg; how it was run: as §2
# Mus musculus [9] = assay: Antihyperglycemic activity in ICR mouse assessed as reduction in glucose levels at 10 mg/kg, po dosed post overnight fasting by oral glucose tolerance test; type: functional; set-up: scale not given: the % may be the effect or the level left
# [10] = Total clearance in monkey at 1 mg/kg, iv; type: ADME, organism-based, Macaca mulatta; set-up: dose 1 mg/kg, route intravenous; details: rhesus monkey, in vivo
# [11] = Total clearance in mouse at 1 mg/kg, iv; type: ADME, organism-based; set-up: dose 1 mg/kg, route intravenous; details: in vivo
# [12] = Half life in monkey at 1 mg/kg, iv; type: ADME, organism-based, Macaca mulatta; set-up: dose 1 mg/kg, route intravenous; details: rhesus monkey, in vivo
# [13] = Oral bioavailability in monkey at 3 mg/kg; type: ADME, organism-based, Macaca mulatta; details: rhesus monkey, in vivo
# [14] = Tmax in monkey at 3 mg/kg, po; type: ADME, organism-based, Macaca mulatta; set-up: dose 3 mg/kg, route oral; details: rhesus monkey, in vivo
# [15] = Tmax in mouse at 3 mg/kg, po; type: ADME, organism-based; set-up: dose 3 mg/kg, route oral; details: in vivo
# Mus musculus [16] = assay: Antidiabetic activity in kk/Ay mouse assessed as improvement in pancreatic insulin level at 3 mg/kg, po once daily for week
# [17] = Half life in mouse at 1 mg/kg, iv; type: ADME, organism-based; set-up: dose 1 mg/kg, route intravenous; details: in vivo
# [18] = Volume of distribution at steady state in monkey at 1 mg/kg, iv; type: ADME, organism-based, Macaca mulatta; set-up: dose 1 mg/kg, route intravenous; details: rhesus monkey, in vivo, read-out: Vdss
# [19] = Volume of distribution at steady state in mouse at 1 mg/kg, iv; type: ADME, organism-based; set-up: dose 1 mg/kg, route intravenous; details: in vivo, read-out: Vdss
# [20] = Oral bioavailability in mouse at 3 mg/kg; type: ADME, organism-based; details: in vivo
SMILES,Intrinsic activity [2],IC50 (Cytochrome P450 1A2),EC [3],Activity (Mus musculus [5]),also measured
CCc1cc(NC[C@@H](O)CO)nc(-c2ccc(Br)c(F)c2)n1,284%,1500 nM,0.19 µM,,CLint scaled [1]: 168 mL/min/kg; Activity (Mus musculus [4]): 23%
Cc1cc(NCCc2ccc[n+]([O-])c2)nc(-c2ccc(Cl)c(Cl)c2)n1,430%,,0.72 µM,15%,
Cc1cc(NCCc2ccc[n+]([O-])c2)nc(-c2cc(F)c(Cl)cc2F)n1,536%,3700 nM,0.21 µM,27%,
Cc1cc(NCCc2ccc[n+]([O-])c2)nc(-c2ccc(Br)c(F)c2)n1,573%,,0.22 µM,30%,
Cc1cc(NCCc2ccc[n+]([O-])c2)nc(-c2ccc(Cl)cc2)n1,376%,,0.7 µM,,
CCc1ccc(CCOc2ccc(CC3SC(=O)NC3=O)cc2)nc1 (configuration not stated),,,,,Activity (Mus musculus [6]): Active; Activity (Mus musculus [7]): Active; Activity (Mus musculus [8]): Active
CCc1cc(NC[C@@H](O)CO)nc(-c2ccc(Cl)c(F)c2)n1,266%,2100 nM,0.39 µM,,CLint scaled [1]: 236 mL/min/kg; Activity (Mus musculus [4]): 24%
CCc1cc(NCCc2cc[nH]c(=O)c2)nc(-c2cc(F)c(Cl)cc2F)n1,578%,,0.013 µM,25%,
Cc1cc(NCCc2ccc[n+]([O-])c2)nc(-c2ccc(Br)cc2)n1,325%,,1.2 µM,inactive,Activity (Mus musculus [9]): 38%
Cc1cc(NCCc2ccc[n+]([O-])c2)nc(-c2cc(F)c(Br)c(F)c2)n1,493%,,0.34 µM,15%,
CCc1cc(NC[C@H](O)CO)nc(-c2ccc(Br)c(F)c2)n1,283%,1600 nM,0.59 µM,,Activity (Mus musculus [4]): 16%
Cc1cc(NC[C@@H](O)CO)nc(-c2ccc(Br)c(F)c2)n1,346%,1700 nM,1.2 µM,,
CCc1cc(NC[C@@H](O)CO)nc(-c2cc(F)c(Br)cc2F)n1,391%,25000 nM,0.22 µM,,Activity (Mus musculus [4]): 19%
Cc1cc(NCCc2cc[nH]c(=O)c2)nc(-c2cc(F)c(Br)cc2F)n1,1080%,,0.017 µM,23%,
Cc1cc(NCCc2ccc[n+]([O-])c2)nc(-c2ccc(Cl)c(F)c2)n1,450%,,0.33 µM,25%,
Cc1cc(NC[C@H](O)CO)nc(-c2ccc(Br)c(F)c2)n1,257%,,2.3 µM,,
Cc1cc(NCCc2cc[nH]c(=O)c2)nc(-c2ccc(Br)c(F)c2)n1,617%,,0.021 µM,10%,
Cc1cc(NCCc2cc[nH]c(=O)c2)nc(-c2cc(F)c(Cl)cc2F)n1,722%,,0.0069 µM,21%,
Cc1cc(NCCc2ccc[n+]([O-])c2)nc(-c2cc(F)c(Br)cc2F)n1,588%,7200 nM,0.11 µM,23%,
CCc1cc(NC[C@@H](O)CO)nc(-c2cc(F)c(Cl)cc2F)n1,497%,35000 nM,0.28 µM,,CLint scaled [1]: < 20 mL/min/kg; clearance [10]: 12 mL/min/kg; clearance [11]: 35.9 mL/min/kg; half-life [12]: 276 min; bioavailability [13]: 51%; Activity (Mus musculus [6]): Active; Tmax [14]: 2.2 h; Tmax [15]: 6 min; Activity (Mus musculus [16]): Active; Activity (Mus musculus [7]): Active; Activity (Mus musculus [4]): 25%; Activity (Mus musculus [8]): Active; half-life [17]: 132 min; Vd [18]: 4.7 L/kg; Vd [19]: 6.9 L/kg; bioavailability [20]: 86%
Cc1cc(NCCc2ccc[n+]([O-])c2)nc(-c2ccc(Br)cc2F)n1,268%,,1.5 µM,19%,
Cc1cc(NCCc2ccc[n+]([O-])c2)nc(-c2ccccc2)n1,inactive,,,,
